Lipid droplet: inhibitors of hepatocyte lipid droplet formation, primary screen, imaging, high-throughput imaging, BODIPY stain | AML12 mouse hepatocytes, oleate lipid droplets | actives 0.4% (n = 240,000) | inhibition, % at 6.5 µM | AID 1656, 2009;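 active means lipid droplet intensity inhibited by at least 50%, with more than 500 cells counted; inconclusive means wells with under 300 cells, treated as cytotoxic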
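Test system: AML12 mouse liver cells; schedule: overnight exposure; technique: high-content imaging of BODIPY-stained droplets and DAPI nuclei; read-out: % inhibition of corrected integrated BODIPY droplet signal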
STK33 kinase inh: inhibitors of purified STK33 kinase, primary screen, biochemical, ADP-Glo luminescence, homogeneous, cell-free. inhibition, % at 10 µM. Serine/threonine-protein kinase 33 (Homo sapiens), Q9BYT3. MBP phosphorylation. actives 0.073% (n = 320,000);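 active means inhibition at or above 25%, using the most active replicate where run in duplicate; inactive means inhibition below 25%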
HSV replic up: enhancers of HSV replication in host cells, fold increase, host cell viability; maximum fold increase; actives 0.005% (n = 220,000); AID 1956, 2009; HSV replication augmentation in cells; in the data active means maximum fold increase above about 1.5; inconclusive means no clear call, values can overlap the other calls; tested in PC3 cells
GSK3beta inhib: human GSK3beta kinase inhibitors, primary screen, biochemical, cell-free homogeneous, HTS. actives 0.038% (n = 300,000). Glycogen synthase kinase-3 beta (Homo sapiens), P49841. GST-GSK3beta kinase, ADP-Glo luminescence, 60 min; hits give low values. activity score (negative = inhibition), % at 10 µM;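 active means more than half of replicate wells score below -50%, meaning over 50% inhibition versus plate controls; inconclusive means some replicates but at most half score below -50%; inactive means no replicate scores below -50%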;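 further: 0% = median DMSO wells and -100% = median GW8510 positive control wells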
Target sequence (P49841 whole entry, looked up): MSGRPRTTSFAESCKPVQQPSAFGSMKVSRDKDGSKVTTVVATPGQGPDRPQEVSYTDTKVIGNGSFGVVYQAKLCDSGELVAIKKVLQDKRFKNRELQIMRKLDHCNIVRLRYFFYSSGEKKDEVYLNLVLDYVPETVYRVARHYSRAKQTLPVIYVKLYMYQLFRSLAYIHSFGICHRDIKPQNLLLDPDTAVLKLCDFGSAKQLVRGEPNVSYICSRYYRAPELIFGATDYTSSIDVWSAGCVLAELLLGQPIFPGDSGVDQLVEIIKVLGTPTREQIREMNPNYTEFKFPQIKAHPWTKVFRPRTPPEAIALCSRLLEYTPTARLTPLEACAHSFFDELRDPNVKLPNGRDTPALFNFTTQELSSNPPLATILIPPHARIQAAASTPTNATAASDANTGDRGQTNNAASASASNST
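test system = GST-tagged human GSK3beta kinase, cell-free | reagent = 25 µM ATP with peptide substrate | dosing = one dose of 10 µM per compound | schedule = 60 min reaction, RT | detection = luminescent ADP-Glo measurement of ADP formed | control set = DMSO neutral wells and GW8510 at 20 µM as positive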
GSK3A inh: blockers of GSK3A enzyme activity – biochemical, luminescence, cell-free homogeneous, HTS, primary screen | GSK-3 alpha kinase, ADP-Glo luminescence, 60 min | inhibition, % at 10 µM | actives 0.1% (n = 320,000);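 active means more than half of replicates show inhibition above 20%; inconclusive means some but at most half of replicates above 20% inhibition; inactive means no replicate shows inhibition above 20%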;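 further: GST-tagged GSK-3 alpha with peptide substrate and 25 µM ATP; 0% = DMSO neutral wells and 100% = GW8510 positive control wells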
Rce1 inh: yeast Rce1p protease inhibitors, primary screen, biochemical, fluorescence, cell-free homogeneous; CAAX prenyl protease 2 (Saccharomyces cerevisiae (strain ATCC 204508 / S288c)), Q03530; yeast membranes, quenched prenylated peptide cleavage fluorescence; actives 0.27% (n = 290,000); calls only;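 active means fall in fluorescence gain of 50% or more versus controls, with final raw signal at or below 3038400; inconclusive means same 50% fall but final raw signal above 3038400; inactive means fall in fluorescence gain under 50%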;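 further: plate controls were neutral control wells for no effect and wells lacking membranes for full effect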
Numbers without * were called inactive; i = inactive; ? = inconclusive; . = no result given; + = active, no number. The list is not random: actives were taken first. Their share in the collection is about 0.7%.

SMILES	Lipid droplet	STK33 kinase inh	HSV replic up	GSK3beta inhib	GSK3A inh	Rce1 inh
COc1ccc(NS(=O)(=O)c2ccc3oc(=O)c4[nH]c(=O)c(=O)n(C)c4c3c2)cc1	-2	-1	.	-4	4	+
CN1c2ccccc2-c2nc3ccccc3n2C1c1ccncc1 (stereo unspecified)	-10	16	i	0	7	+
Cc1ccc(C(=O)c2c3ccc(C(F)(F)F)cc3[n+]([O-])n2CCC(N)=O)cc1	7	-1	.	-3	6	i
O=C1c2ccccc2C(O)(Cc2ccccc2)N1c1ccc2c(c1)OCO2 (stereo unspecified)	-12	0	i	-2	-3	i
Oc1ccc2ccccc2c1N=Nc1ccc(F)cc1	33	-1	i	-3	2	i
CC(C)(C)[C@H]1COC(=O)[C@@H](Cc2ccc(F)cc2)CC/C=C/C[C@@H](CC(=O)N[C@H](CO)Cc2ccccc2)C(=O)N1	.	0	.	.	0	.
Cc1ccc(C(=O)c2c3ccccc3[n+]([O-])n2CCO)cc1	.	0	.	-2	3	+
CCN(CC)c1ccc(C=C(c2nnnn2-c2ccccc2)c2nnnn2-c2ccccc2)cc1	-4	0	3.1*	-1	-1	i
COc1ccc(C(=O)c2c3ccccc3[n+]([O-])n2CCCN)cc1	.	1	.	-3	-1	i
CC(C)C(=O)Nc1c2c(nc3ccccc13)N(C)CC2	.	0	i	2	0	+
C/C(=N\NC(=O)c1nnn(-c2nonc2N)c1-c1cccs1)c1cccc(O)c1	1	0	.	0	66*	i
Cc1ccc(S(=O)(=O)N2CCN(C(=O)COC(=O)/C=C/c3ccccc3[N+](=O)[O-])CC2)c(C)c1	.	0	.	0	1	i
CC1CN(C(=O)C2(C)CC2(Br)Br)CC(C)O1 (stereo unspecified)	25	.	i	2	.	i
Cc1cccc(NC(=O)C(CC(C)C)NC(=O)C2CCC(C)CC2)n1 (stereo unspecified)	7	-1	i	4	-2	i
CC(C)(C)C1=NN=C2c3ccccc3C(=O)C21 (stereo unspecified)	1	30*	i	-3	10	i
Cc1ccccc1C(=O)NC1CCN(Cc2nnnn2C(C)(C)C)CC1	-37	1	i	0	-1	i
Cc1cccc(-c2nnc(SCc3ccc(C#N)cc3)n2Cc2ccco2)c1	.	-1	i	6	0	+
O=C(CCl)Oc1ccc2occ(C(=O)c3cccs3)c2c1	11	3	i	-72*	70*	i
Cc1ccc2nc(C)cc(NCCO)c2c1	10	0	i	2	-5	i
NS(=O)(=O)c1ccc(N/N=C/c2cn(-c3ccccc3)nc2-c2cccs2)cc1	-4	0	i	3	3	+
O=C(CCCc1ccccc1)NCCS(=O)(=O)N1CCN(c2ccc(F)cc2)CC1	.	1	.	4	2	i
Cc1ccnc(SCc2cn3c(C)cc(C)nc3n2)n1	1	0	i	2	0	+
COc1ccc(-c2nc3ncccc3o2)cc1NC(=O)c1ccco1	16	-1	.	-4	2	+
Cc1cc(C)n2cc(CSC3=NCCS3)nc2n1	.	-1	i	-25	-1	+
O=C(Nc1nnc(S(=O)(=O)N2CCCCC2)s1)c1cccc(Br)c1	11	-2	.	2	-5	i
COc1ccc(S(=O)(=O)CC(O)CN2CCCC2=O)cc1 (stereo unspecified)	.	0	i	0	-2	i
CCOc1ccc(N(CC(=O)NC2CC3CCC2C3)S(=O)(=O)c2ccc(C)cc2)cc1 (stereo unspecified)	-17	-1	.	0	-2	i

High-throughput results as filed in PubChem BioAssay.
